Source: PubChem
Shown is part of a subset that was picked to be rich in hits.
PvdQ inh: P. aeruginosa PvdQ acylase inhibition. purified PvdQ acylase, fluorescence plate reader. inhibition, % at 10 µM. 0.063% of 340,000 active. AID 488965; in the data active means inhibition above about 30%, passing the limit was not always enough;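 further: 0% = vehicle neutral wells and 100% = reference inhibitor wells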
UPR XBP1 act: adaptive UPR (XBP1) activation | CHO-XBP1 luciferase reporter, IRE1-XBP1 UPR activation, luminescence; percent of tunicamycin response, DMSO as zero | activation, % at 20 µM | 0.33% of 330,000 active;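 active means versus positive control, 20 µM dose yields 30% or more activation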;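 further: 100% = tunicamycin at 10 µg/mL and 0% = DMSO only wells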
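Material: CHO-XBP1 cells stably carrying IRE1-XBP1-driven luciferase reporter | Medium: F12 with 10% serum | Compound dosing: 20 µM single concentration, DMSO 1% | Incubation: Overnight seeding at 37 °C, 6 h compound treatment at 37 °C | Detection: Steady-Glo luminescence read | Read-out basis: % activation of reporter signal versus tunicamycin and DMSO controls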
CHOP inh: inhibitors of CHOP induction in ER stress response | CHO-K1 CHOP-promoter luciferase, tunicamycin-induced, 15-18 h | inhibition, % at 10 µM | 3.8% of 220,000 active | AID 2732;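 active means compounds that reduced the stress-induced luciferase reporter signal by more than about 70% of percent inhibition, limit read from the data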;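 further: 0% = tunicamycin plus vehicle and 100% = wells without tunicamycin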
UPR CHOP act: apoptotic UPR (CHOP) activation; CHO-CHOP luciferase reporter, luminescence; percent of tunicamycin response over DMSO baseline; activation, % at 10 µM; 0.34% of 330,000 active;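 active means at 10 µM dose, activation of 40% or more, normalized to positive control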;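 further: 100% = tunicamycin at 10 µg/mL and 0% = DMSO alone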
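Evaluation: % reporter activation, DMSO baseline versus tunicamycin full activation; System: CHO-CHOP luciferase reporter cell line; Input: 500 cells/well; Incubation: 6 h compound treatment, 37 °C; Measured by: Steady-Glo luciferase luminescence; Dosing: one dose, 10 µM in 0.5% DMSO; Buffer or medium: F12 medium, 10% FBS; Benchmarks: positive tunicamycin 10 µg/mL, negative DMSO alone.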
Active calls of the source: *; . = no result given.

SMILES	PvdQ inh	UPR XBP1 act	CHOP inh	UPR CHOP act
CC(=O)c1sc(NC(=O)COc2ccccc2)nc1C	-1.6	2.6	-9.8	4.1
Cc1ccc(CNCCCn2cnc(C(=O)Nc3ccc(C)c(C)c3)n2)o1	13.1	.	.	.
Cc1ccc(NC(=O)C(=O)NCc2ccc(/C=C(/C#N)C(=O)NCc3cccnc3)o2)cc1	-9.3	-2.5	35.5	1.4
CC(C)NC(=S)N/N=C/c1cccnc1	-9.2	-1.7	-14.2	0.5
O=S(=O)(c1ccc2c(c1)CCC2)N1CCNCC1	-17.9	0.5	.	1.7
O=[N+]([O-])c1cc(Cl)cc(/C=N\Nc2ccccn2)c1O	-4.1	-0.7	93.3*	-1.0
CC1(C)CC(=O)C(C=Nc2ccc(O)c(N=CC3=C(O)CC(C)(C)CC3=O)c2)=C(O)C1	-7.5	11.9	30.7	5.2
COc1cc(NC(=O)c2csc(N)n2)cc(C(=O)Nc2cccc(C(F)(F)F)c2)c1	-7.7	0.8	79.4*	3.7
Cc1[nH]c2ccccc2c1SCc1ccccc1	-6.9	3.6	82.9*	1.7
C=CCNC(=O)c1n[nH]c2c1CC(C(C)(C)CC)CC2 (stereo not given)	-15.2	0.9	.	0.4
CCOc1ccccc1NC(=O)Cn1nnc(C(=O)Nc2ccccc2Cl)c1N	13.0	-1.9	72.8*	4.2
N#Cc1ccccc1NC(=O)COC(=O)c1c[nH]c2ccccc12	14.1	1.7	.	1.0
COc1cc(Cl)c(C)cc1NC(=O)c1ccc(NS(=O)(=O)c2ccc(F)c(F)c2)cc1	10.3	1.4	78.7*	-1.6
CN1C(=O)C(=O)/C(=C(/O)c2ccc(Br)cc2)C1c1ccccc1F (stereo not given)	-7.8	-5.0	.	0.9
O=C(COC(=O)c1ccc(Cl)nc1)NCCc1ccccc1	-9.5	-4.7	.	-1.2
Cc1ccc(N2CC(C(=O)Nc3nnc(SCC(=O)Nc4nc(C)cs4)s3)CC2=O)cc1 (stereo not given)	7.6	2.5	71.0*	0.8
O=C1NC(=Nc2ccc3ccccc3c2)S/C1=C/c1ccco1	-3.2	-0.3	85.5*	2.5
O=C1c2ccccc2C2=Nc3ccccc3SC(c3cccc(F)c3)C12 (stereo not given)	-13.1	-0.9	74.4*	2.4
Cc1ccc(C(=O)Nc2nnc(NC(=S)Nc3ccccc3)s2)cc1	-9.5	0.6	70.2*	2.5
CC(/C=C1\SC(=Nc2cccnc2)NC1=O)=C\c1ccccc1	5.6	4.0	26.8	1.0
COc1ccc(S(=O)(=O)NCc2nc3nc(C)cc(C)n3n2)cc1OC	-13.5	-0.6	.	0.1
CCCNS(=O)(=O)c1ccc(CCC(=O)Nc2cc(Cl)ccc2Oc2ccccc2)cc1	-8.9	.	89.8*	.
Cc1cc(N2CCN(c3ccc(F)cc3)CC2)nc2cc(O)ccc12	-10.7	2.8	81.6*	-0.3
O=Nc1c(-c2cccc([N+](=O)[O-])c2)nc2ncccn12	.	8.6	34.4	130.9*
Cc1cccc([C@@H]2[C@@H]3C(=O)N(Cc4ccccc4)C(=O)[C@@H]3[C@]3(Cc4ccc(Cl)cc4)C(=O)N(c4cccc(Br)c4)C(=O)N23)c1	0.9	-1.7	.	0.3
SMILES	PvdQ inh	UPR XBP1 act	CHOP inh	UPR CHOP act
CCCN(CC(=O)Nc1ccccc1OC)CC(=O)c1c(N)n(Cc2ccccc2)c(=O)n(C)c1=O	-15.9	.	.	.
COc1ccc(CN=C(Nc2ccccc2)SC2CC(=O)N(C)C2=O)cc1 (stereo not given)	1.0	-0.1	-28.4	-1.6
CCN(CC)C(=O)Cn1c(=O)n(-c2ccccc2)c(=O)c2c3c(sc21)CCC3	-10.8	0.1	4.5	-0.5
O=C(NCC1(c2ccccc2)CCCC1)c1ccc(Br)cc1	4.5	-1.0	74.4*	1.4
CC1CN(c2cc(-c3ccccc3)c3ccccc3n2)CC(C)O1 (stereo not given)	-18.7	-2.6	46.0	-1.7
CCCCC(=O)N1C/C=C\C(c2ccc(OC)cc2)N(Cc2ccc(F)cc2)C(=O)C1 (stereo not given)	-5.3	-2.3	21.2	1.2
COc1ccc(-c2cc(-c3ccc(OC)cc3)c(C#N)c(SC)n2)cc1	2.9	-1.9	-9.2	0.3
COC(=O)CN1C(=S)N(c2ccc(Cl)cc2)C(=O)C1CC(=O)Nc1ccc(Cl)cc1 (stereo not given)	-13.7	-6.0	91.3*	1.4
S=C(NNc1ccc2ccccc2c1)NC1CCCCC1	4.0	-0.9	80.8*	4.9
CC(C)(C)C1CCC2(CC1)SCC(=O)N2c1ccccc1 (stereo not given)	-11.9	2.1	77.0*	-1.0
C=CCn1c(=O)c2ccc(C(=O)NCc3ccccc3)cc2n(Cc2ccc(Cl)cc2)c1=O	-20.6	23.6	86.5*	4.1
COc1ccc(-c2cnnn2-c2ccc(NC(=O)c3ccc(S(=O)(=O)N4CCCCC4)cc3)cc2)cc1OC	6.8	18.6	77.6*	0.6
